Test results published in ChEMBL document CHEMBL2407081, “Discovery of potent, isoform-selective inhibitors of histone deacetylase containing chiral heterocyclic capping groups and a N-(2-aminophenyl)benzamide binding unit” (J Med Chem, 2013).
Calls of active or inactive are those of the source. The calls are words filed in the database; no cut-off is given here.

Key:
Jurkat [1] = assay: Induction of apoptosis in human Jurkat cells assessed as PARP cleavage at 1 to 10 uM after 24 hrs by Western blot analysis; type: functional, cell-based
HeLa [2] = assay: Induction of apoptosis in human HeLa cells assessed as PARP cleavage at 1 to 10 uM after 24 hrs by Western blot analysis; type: functional, cell-based
Jurkat [3] = assay: Cell cycle arrest in human Jurkat cells assessed as accumulation at G2/M phase at 1 uM after 24 hrs by FITC/propidium iodide staining-based FACS flow cytometric analysis (reference value: 14.4%); type: functional
How it was run: (§1)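 HeLa and Jurkat human cells were cultured for 24 h with compound at two concentrations. The control was an equal volume of the DMSO diluent. Cellular DNA and protein content were then measured by flow cytometry, and the percentage of cells in sub-G1, G0/G1, S and G2/M was read out.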

Jurkat [4] = assay: Cell cycle arrest in human Jurkat cells assessed as accumulation at S phase at 1 uM after 24 hrs by FITC/propidium iodide staining-based FACS flow cytometric analysis (reference value: 22.3%); type: functional; how it was run: as §1
Jurkat [5] = assay: Cell cycle arrest in human Jurkat cells assessed as accumulation at G0/G1 phase at 1 uM after 24 hrs by FITC/propidium iodide staining-based FACS flow cytometric analysis (reference value: 55.5%); type: functional; how it was run: as §1
Jurkat [6] = assay: Cell cycle arrest in human Jurkat cells assessed as accumulation at sub-G1 phase at 1 uM after 24 hrs by FITC/propidium iodide staining-based FACS flow cytometric analysis (reference value: 6.8%); type: functional; how it was run: as §1
Jurkat [7] = assay: Cell cycle arrest in human Jurkat cells assessed as accumulation at G2/M phase at 10 uM after 24 hrs by FITC/propidium iodide staining-based FACS flow cytometric analysis (reference value: 13.2%); type: functional; how it was run: as §1
Jurkat [8] = assay: Cell cycle arrest in human Jurkat cells assessed as accumulation at S phase at 10 uM after 24 hrs by FITC/propidium iodide staining-based FACS flow cytometric analysis (reference value: 15.3%); type: functional; how it was run: as §1
Jurkat [9] = assay: Cell cycle arrest in human Jurkat cells assessed as accumulation at G0/G1 phase at 10 uM after 24 hrs by FITC/propidium iodide staining-based FACS flow cytometric analysis (reference value: 69.5%); type: functional; how it was run: as §1
Jurkat [10] = assay: Cell cycle arrest in human Jurkat cells assessed as accumulation at sub-G1 phase at 10 uM after 24 hrs by FITC/propidium iodide staining-based FACS flow cytometric analysis (reference value: 2%); type: functional; how it was run: as §1
MCF7 = assay: Cytotoxicity against human MCF7 cells assessed as growth inhibition by measuring cellular ATP level after 72 hrs by cell-titer glo assay; type: functional, cell-based; details: MCF7, 72 h
DU-145 = assay: Cytotoxicity against human DU145 cells assessed as growth inhibition by measuring cellular ATP level after 72 hrs by cell-titer glo assay; type: functional, cell-based; details: DU-145, 72 h
HCT-116 = assay: Cytotoxicity against human HCT116 cells assessed as growth inhibition by measuring cellular ATP level after 72 hrs by cell-titer glo assay; type: functional, cell-based; details: HCT-116, 72 h
A549 = assay: Cytotoxicity against human A549 cells assessed as growth inhibition by measuring cellular ATP level after 72 hrs by cell-titer glo assay; type: functional, cell-based; details: A549, 72 h
Histone deacetylase 1 = Histone deacetylase 1 (Homo sapiens, UniProt Q13547); assay: Inhibition of recombinant C-terminal FLAG-tagged HDAC1 (unknown origin) expressed in Escherichia coli BL21 using MAL as substrate incubated for 1 hr prior to substrate addition measured after 60 mins by fluorescence plate reader analysis
Sequence of Histone deacetylase 1 (Q13547 whole entry): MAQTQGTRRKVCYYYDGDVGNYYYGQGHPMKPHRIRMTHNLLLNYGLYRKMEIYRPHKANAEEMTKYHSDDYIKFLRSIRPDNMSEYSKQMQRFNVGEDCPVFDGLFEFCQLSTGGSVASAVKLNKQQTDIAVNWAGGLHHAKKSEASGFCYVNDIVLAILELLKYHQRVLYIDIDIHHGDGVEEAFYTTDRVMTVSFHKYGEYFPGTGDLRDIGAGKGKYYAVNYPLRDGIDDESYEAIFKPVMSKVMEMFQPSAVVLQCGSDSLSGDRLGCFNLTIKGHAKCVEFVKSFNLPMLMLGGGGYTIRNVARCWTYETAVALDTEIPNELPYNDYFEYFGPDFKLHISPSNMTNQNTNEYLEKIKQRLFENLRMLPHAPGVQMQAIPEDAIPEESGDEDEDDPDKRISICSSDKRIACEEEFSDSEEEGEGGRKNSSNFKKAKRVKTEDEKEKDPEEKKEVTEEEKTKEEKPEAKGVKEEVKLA

Histone deacetylase 8 = biological target: T1, Histone deacetylase 8 (Homo sapiens, UniProt Q9BY41); assay: Inhibition of recombinant HDAC8 (unknown origin) expressed in Escherichia coli BL21 using MAL as substrate incubated for 15 mins prior to substrate addition measured after 60 mins by fluorescence plate reader analysis
T1 sequence (Q9BY41 whole entry): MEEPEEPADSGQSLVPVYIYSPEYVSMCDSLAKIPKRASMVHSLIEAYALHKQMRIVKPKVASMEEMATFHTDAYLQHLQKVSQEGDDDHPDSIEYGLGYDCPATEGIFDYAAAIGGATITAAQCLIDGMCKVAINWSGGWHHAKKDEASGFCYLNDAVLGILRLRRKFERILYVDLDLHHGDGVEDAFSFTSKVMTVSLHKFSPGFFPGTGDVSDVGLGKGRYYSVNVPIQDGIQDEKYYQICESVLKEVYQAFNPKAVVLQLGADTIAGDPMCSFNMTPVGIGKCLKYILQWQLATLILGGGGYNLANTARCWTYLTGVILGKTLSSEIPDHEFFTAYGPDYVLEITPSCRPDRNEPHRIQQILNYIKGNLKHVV

[11] = biological target: Histone deacetylase 3/NCoR1 (Homo sapiens, UniProt O15379); assay: Inhibition of recombinant HDAC3-NCoR1 (unknown origin) using MAL as substrate incubated for 3 hrs prior to substrate addition measured after 60 mins by fluorescence plate reader analysis; type: protein-complex assay
Sequence of Histone deacetylase 3/NCoR1 (O15379 whole entry): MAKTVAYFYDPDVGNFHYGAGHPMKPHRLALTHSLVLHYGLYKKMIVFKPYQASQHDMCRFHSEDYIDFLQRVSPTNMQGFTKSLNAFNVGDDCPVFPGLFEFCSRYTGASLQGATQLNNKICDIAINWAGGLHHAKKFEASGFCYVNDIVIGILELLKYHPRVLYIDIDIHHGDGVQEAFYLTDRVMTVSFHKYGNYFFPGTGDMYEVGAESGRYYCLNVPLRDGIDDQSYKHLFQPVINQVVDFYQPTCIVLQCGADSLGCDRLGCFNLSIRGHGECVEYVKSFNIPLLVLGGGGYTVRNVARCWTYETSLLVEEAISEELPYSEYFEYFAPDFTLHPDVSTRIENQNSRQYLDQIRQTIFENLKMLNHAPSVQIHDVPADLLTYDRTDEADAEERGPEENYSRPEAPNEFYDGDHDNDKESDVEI
Sequence of Histone deacetylase 3/NCoR1 (O75376 whole entry, further chain): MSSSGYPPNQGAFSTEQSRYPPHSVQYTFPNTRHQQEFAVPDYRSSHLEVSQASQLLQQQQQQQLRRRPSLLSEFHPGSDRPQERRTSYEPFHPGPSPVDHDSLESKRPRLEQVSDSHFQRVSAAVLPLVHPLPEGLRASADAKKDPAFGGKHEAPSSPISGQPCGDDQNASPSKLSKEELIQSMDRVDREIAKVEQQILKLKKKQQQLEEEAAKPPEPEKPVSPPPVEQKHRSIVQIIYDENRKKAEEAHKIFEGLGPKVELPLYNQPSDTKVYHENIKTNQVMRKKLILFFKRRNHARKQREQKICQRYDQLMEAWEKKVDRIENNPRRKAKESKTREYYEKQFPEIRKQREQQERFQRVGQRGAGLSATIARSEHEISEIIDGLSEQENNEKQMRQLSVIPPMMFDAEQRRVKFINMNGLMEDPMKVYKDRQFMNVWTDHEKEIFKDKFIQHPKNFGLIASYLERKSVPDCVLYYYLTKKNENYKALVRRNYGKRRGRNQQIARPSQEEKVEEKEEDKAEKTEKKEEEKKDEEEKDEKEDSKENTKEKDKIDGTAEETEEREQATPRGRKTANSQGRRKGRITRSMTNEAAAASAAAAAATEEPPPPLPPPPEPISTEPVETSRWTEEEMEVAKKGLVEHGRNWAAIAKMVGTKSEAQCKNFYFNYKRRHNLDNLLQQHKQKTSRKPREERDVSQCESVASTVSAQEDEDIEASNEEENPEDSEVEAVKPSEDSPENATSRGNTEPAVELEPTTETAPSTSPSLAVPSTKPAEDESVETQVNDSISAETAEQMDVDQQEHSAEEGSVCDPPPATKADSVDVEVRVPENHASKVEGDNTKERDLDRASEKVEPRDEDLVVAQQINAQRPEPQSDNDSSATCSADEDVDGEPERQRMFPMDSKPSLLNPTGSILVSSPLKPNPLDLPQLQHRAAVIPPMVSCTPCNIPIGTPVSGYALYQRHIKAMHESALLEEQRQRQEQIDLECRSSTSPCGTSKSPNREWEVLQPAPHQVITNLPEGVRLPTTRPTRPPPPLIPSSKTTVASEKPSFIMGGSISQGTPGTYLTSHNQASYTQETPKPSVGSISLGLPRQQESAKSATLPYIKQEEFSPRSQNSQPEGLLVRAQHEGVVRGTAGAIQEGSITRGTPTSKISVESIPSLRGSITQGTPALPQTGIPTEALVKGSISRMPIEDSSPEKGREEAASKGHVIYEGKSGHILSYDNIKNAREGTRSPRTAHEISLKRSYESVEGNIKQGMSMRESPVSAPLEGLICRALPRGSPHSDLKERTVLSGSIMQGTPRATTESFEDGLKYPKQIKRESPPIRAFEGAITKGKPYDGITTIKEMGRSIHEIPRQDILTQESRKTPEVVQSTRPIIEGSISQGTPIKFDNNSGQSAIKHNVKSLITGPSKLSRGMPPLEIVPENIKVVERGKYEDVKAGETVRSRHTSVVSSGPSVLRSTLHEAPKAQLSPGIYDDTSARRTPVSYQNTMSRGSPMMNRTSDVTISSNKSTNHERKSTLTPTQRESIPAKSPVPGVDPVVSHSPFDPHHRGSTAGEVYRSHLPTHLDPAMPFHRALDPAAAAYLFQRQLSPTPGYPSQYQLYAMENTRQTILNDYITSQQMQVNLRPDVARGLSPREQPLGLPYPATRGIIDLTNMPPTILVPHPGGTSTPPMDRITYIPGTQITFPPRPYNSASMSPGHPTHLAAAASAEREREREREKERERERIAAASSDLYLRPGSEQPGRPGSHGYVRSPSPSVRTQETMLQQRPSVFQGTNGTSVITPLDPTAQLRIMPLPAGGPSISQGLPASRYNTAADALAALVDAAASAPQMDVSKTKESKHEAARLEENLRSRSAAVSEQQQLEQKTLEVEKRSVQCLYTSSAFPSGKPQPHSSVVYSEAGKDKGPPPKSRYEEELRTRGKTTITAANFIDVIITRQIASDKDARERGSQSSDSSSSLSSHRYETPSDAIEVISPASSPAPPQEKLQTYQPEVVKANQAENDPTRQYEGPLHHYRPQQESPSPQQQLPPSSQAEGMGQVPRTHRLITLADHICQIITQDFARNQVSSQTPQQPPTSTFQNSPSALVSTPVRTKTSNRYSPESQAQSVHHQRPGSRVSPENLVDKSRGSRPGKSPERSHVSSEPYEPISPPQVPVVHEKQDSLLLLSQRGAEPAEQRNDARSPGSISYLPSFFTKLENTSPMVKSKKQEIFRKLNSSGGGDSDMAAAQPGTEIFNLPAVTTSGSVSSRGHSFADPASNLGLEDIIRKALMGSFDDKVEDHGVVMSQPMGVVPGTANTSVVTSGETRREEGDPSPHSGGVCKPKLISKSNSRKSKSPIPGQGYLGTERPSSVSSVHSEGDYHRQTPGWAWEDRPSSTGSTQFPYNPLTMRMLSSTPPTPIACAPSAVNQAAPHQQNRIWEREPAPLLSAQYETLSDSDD

Histone deacetylase 2 = Histone deacetylase 2 (Homo sapiens, UniProt Q92769); assay: Inhibition of recombinant His-tagged HDAC2 (1 to 488) (unknown origin) using MAL as substrate incubated for 3 hrs prior to substrate addition measured after 60 mins by fluorescence plate reader analysis
Sequence of Histone deacetylase 2 (Q92769 whole entry): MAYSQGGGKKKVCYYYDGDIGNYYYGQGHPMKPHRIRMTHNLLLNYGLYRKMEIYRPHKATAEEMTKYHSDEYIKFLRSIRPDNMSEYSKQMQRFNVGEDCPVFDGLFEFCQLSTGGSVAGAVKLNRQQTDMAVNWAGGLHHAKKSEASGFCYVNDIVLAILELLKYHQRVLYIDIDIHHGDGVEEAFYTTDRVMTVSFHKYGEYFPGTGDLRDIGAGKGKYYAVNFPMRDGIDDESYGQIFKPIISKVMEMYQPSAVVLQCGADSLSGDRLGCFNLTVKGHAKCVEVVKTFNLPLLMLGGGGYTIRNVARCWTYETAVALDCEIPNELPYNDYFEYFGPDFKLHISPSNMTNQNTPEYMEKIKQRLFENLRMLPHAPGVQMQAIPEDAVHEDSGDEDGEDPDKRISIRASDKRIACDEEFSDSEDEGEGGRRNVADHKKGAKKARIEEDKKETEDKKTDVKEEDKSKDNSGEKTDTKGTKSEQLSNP

[12] = biological target: T2, Protein deacetylase HDAC6 (Homo sapiens, UniProt Q9UBN7); assay: Inhibition of recombinant His-tagged HDAC6 (unknown origin) using Fluor-de-Lys SIRT1 as substrate incubated for 3 hrs prior to substrate addition measured after 60 mins by fluorescence plate reader analysis
T2 sequence (Q9UBN7 whole entry): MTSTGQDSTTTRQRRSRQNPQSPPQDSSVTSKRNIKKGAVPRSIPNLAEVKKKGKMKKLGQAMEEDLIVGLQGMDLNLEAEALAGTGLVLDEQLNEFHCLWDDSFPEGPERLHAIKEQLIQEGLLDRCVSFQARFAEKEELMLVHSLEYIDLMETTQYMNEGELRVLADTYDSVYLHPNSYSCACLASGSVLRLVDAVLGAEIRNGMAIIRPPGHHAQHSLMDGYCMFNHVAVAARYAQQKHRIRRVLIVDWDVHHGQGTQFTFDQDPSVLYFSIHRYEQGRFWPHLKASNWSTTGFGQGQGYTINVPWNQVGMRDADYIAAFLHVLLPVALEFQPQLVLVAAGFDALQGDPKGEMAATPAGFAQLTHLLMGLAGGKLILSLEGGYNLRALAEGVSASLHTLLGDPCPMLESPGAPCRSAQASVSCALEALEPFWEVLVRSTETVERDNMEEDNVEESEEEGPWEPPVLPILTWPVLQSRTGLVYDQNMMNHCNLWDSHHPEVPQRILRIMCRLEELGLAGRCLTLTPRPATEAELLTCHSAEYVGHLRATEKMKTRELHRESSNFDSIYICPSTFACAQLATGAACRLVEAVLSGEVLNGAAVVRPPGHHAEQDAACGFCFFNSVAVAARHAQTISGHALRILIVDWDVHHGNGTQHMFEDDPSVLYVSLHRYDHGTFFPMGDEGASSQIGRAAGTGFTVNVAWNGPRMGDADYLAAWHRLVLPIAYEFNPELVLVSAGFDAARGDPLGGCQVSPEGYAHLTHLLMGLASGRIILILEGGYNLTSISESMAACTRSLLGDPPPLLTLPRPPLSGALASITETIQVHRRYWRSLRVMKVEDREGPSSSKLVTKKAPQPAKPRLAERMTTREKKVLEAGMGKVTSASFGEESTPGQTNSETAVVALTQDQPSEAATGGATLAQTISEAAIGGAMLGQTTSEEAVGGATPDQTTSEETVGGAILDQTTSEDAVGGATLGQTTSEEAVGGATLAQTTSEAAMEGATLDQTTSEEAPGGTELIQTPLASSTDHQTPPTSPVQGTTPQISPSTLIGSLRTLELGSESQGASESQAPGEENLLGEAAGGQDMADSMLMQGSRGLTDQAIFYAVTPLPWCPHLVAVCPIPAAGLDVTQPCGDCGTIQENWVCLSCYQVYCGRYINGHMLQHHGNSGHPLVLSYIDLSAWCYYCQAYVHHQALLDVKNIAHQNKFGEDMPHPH

HeLa [13] = assay: Cell cycle arrest in human HeLa cells assessed as accumulation at G2/M phase at 10 uM after 24 hrs by FITC/propidium iodide staining-based FACS flow cytometric analysis; type: functional; how it was run: as §1
[14] = biological target: Histone deacetylase 3/NCoR1 (Homo sapiens) (UniProt O15379+O75376); assay: Competitive inhibition of recombinant HDAC3-NCoR1 (unknown origin) assessed as fast tight binding at 0.016 to 1 uM; type: protein-complex assay

Row | IC50 (Histone deacetylase 8) | IC50 [11] | IC50 (Histone deacetylase 2) | IC50 [12] | SMILES | Activity (Jurkat [1]) | Activity (HeLa [2]) | Activity (Jurkat [3]) | Activity (Jurkat [4]) | Activity (Jurkat [5]) | Activity (Jurkat [6]) | Activity (Jurkat [7]) | Activity (Jurkat [8]) | Activity (Jurkat [9]) | Activity (Jurkat [10]) | IC50 (MCF7) | IC50 (DU-145) | IC50 (HCT-116) | IC50 (A549) | other results
1 |  |  |  |  | Nc1ccccc1NC(=O)c1ccc(CNc2nccc(-c3cccnc3)n2)cc1 [MOCETINOSTAT] | Active | inactive | 10.2% | 8.7% | 39.8% | 41.3% | 24% | 32.4% | 26.2% | 17.4% | 1260 nM | 2060 nM | 700 nM | 1730 nM | 
2 | 8000 nM | 14 nM | 56 nM | > 20000 nM | Nc1ccccc1NC(=O)c1ccc(CNC2=NC(=O)C(c3ccccc3)N2)cc1 (racemic) | Active | inactive | 15.1% | 22.3% | 55.2% | 7.4% | 10.7% | 20.7% | 65.5% | 3.1% | 30100 nM | > 50000 nM | 18200 nM | > 50000 nM | IC50 (Histone deacetylase 1): 350 nM; Activity (HeLa [13]): Active
3 | 410 nM | 31 nM | 219 nM | 42 nM | O=C(NO)c1ccc(CNc2nccc(-c3cccnc3)n2)cc1 |  |  |  |  |  |  |  |  |  |  |  |  |  |  | inhibition [14]: Active
